Laboratory results published in publication PMC4340684 (Bioorganic & medicinal chemistry, 2015).

Columns and labels:
recombinant rat HSL [1] = target: T1, recombinant rat HSL (Rattus norvegicus, UniProt P15304); experiment: HSL lipase assay; format: biochemical; details: for times more potent than the corresponding cis isomer: chain lengths of 12–18 carbon atoms
T1 sequence (P15304 1-768 isoform P15304-2): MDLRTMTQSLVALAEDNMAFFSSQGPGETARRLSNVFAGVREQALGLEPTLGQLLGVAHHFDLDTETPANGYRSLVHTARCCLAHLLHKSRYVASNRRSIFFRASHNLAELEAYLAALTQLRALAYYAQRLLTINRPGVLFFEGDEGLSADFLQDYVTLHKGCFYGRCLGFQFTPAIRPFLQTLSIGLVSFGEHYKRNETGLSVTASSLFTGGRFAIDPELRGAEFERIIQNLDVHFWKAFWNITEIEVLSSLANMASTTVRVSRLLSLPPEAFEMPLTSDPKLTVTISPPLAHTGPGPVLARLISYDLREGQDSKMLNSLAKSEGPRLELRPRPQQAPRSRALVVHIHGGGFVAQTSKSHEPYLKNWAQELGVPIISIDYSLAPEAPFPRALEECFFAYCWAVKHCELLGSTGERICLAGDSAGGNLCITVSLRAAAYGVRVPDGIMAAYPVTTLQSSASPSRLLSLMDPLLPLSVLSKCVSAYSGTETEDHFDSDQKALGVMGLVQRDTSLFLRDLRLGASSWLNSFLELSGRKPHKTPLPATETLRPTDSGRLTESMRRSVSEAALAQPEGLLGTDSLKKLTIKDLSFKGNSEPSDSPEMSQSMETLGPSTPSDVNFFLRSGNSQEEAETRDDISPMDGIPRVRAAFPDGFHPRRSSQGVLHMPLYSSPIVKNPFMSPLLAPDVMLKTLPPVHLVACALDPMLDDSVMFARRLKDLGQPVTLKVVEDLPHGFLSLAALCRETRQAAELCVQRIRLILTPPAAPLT

recombinant rat HSL [2] = target: T1, recombinant rat HSL; experiment: Determination of rate constants for binding and inactivation of HSL; format: biochemical; details: fit to Eqn 2; no preincubation, 37 °C
Method in brief: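 Baculovirus/Sf9-expressed rat HSL, Ni-NTA purified. Inhibitor in PC/PI (3:1) liposomes with 500 μM triolein plus 3H-triolein; pH 7.4 buffer, 0.2% BSA. Enzyme added directly at 37 °C; samples every 3–5 min for 30 min, 3H-oleate extracted, scintillation counted. Activity–time data at several inhibitor concentrations fit to Eqn 1 (kobs, k−2); normalized activity fit to Eqn 2 (KI, k2).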

CCCCCCCCCCCCCCCCO[P@]1(=O)CC[C@@H]2COC(=O)C2=C(C)O1 (racemic) [Cyclipostin P Phosphonate 6a, (±)-(3R(S),5aR(S))-3-(hexadecyloxy)-1-methyl-4,5,5a,6-tetrahydrofuro[3,4-e][1,2]oxaphosphepin-8(3H)-one 3-oxide]
fold less potent than the other bicyclic phosphonate analogs (recombinant rat HSL [1]; vs about 400 nM): about 10 fold

CCCCCCCCCCCC[C@H]1CC[P@@](=O)(OC)OC(C)=C1C(=O)OC [10b]
times more potent than the corresponding cis isomer (recombinant rat HSL [1]): 2–6 times

CCCCCCCCCCCCCCCC[C@H]1CC[P@@](=O)(OC)OC(C)=C1C(=O)OC [11b]
times more potent than the corresponding cis isomer (recombinant rat HSL [1]): 2–6 times

CCCCCCCCCCCCCCCCCC[C@H]1CC[P@@](=O)(OC)OC(C)=C1C(=O)OC [12b]
times more potent than the corresponding cis isomer (recombinant rat HSL [1]): 2–6 times

CCCCCCCCCCCCCCCCO[P@]1(=O)OC[C@@H]2COC(=O)C2=C(C)O1 [Cyclipostin P 4a]
k2 (forward rate constant for inactivation) (recombinant rat HSL [2]): 0.2 min⁻¹

CCCCCCCCCCCCCCCCO[P@]1(=O)OC[C@H]2COC(=O)C2=C(C)O1 [Cyclipostin P 4b]
fold weaker IC50 of the less potent diastereomer vs the more potent diastereomer (recombinant rat HSL [1]): 16 fold
